The list is not random: actives were taken first. Their share in the collection is about 3.2%.
MEKK2mut PB1 HTS = signal of MEK5 binding to mutant human MEKK2 PB1 domain | bead flow cytometry, Alexa488-MEK5 binding to MEKK2 mutant | percent response, % at 10 µM | 290,000 tested, 0.35% active; in the data active = percent response above about 24%, passing the limit was not always enough
MEKK3 PB1 HTS = raises or lowers MEK5 binding to the human MEKK3 PB1 domain | AID 1529 | 290,000 tested, 1.4% active | binding response (% of control), % at 10 µM | Q99759 | bead-based flow cytometry, Alexa488-MEK5 binding to MEKK3; actives lie on both sides; 0 = blocked by unlabeled MEK5, 100 = vehicle;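 active = binding response more than 3 SD above or below the average of its plate-row segment, actives on both sides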;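 also: Alexa488 bead fluorescence after subtracting the streptavidin-only scavenger bead signal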
Apaf1 inhib = blocks human Apaf-1 apoptosome activity | O14727 | reconstituted apoptosome caspase-3 activity, DEVD-Rh110 fluorescence | inhibition, % at 20 µM | 330,000 tested, 0.71% active | AID 489030; active = inhibition of at least 40% at 20 µM;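 also: plate controls were DMSO wells for no effect and DEVD-CHO caspase inhibitor wells for full effect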
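System: reconstituted apoptosome with Apaf-1, cytochrome c, caspase-9, procaspase-3, dATP; Signal: Rh110 fluorescence intensity; Schedule: 30 min compound preincubation, 50 min activation, room temperature; Reagent: cytochrome c trigger plus (Z-DEVD)2-Rh110 caspase-3 substrate.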
DSG3 Ab inh = human desmoglein-3 autoantibody binding inhibition; P32926; DSG3-coupled beads, scFv-anti-DSG3-GFP binding, flow cytometry; stronger effect = lower value; binding (percent of control), % at 10 µM; 310,000 tested, 0.48% active; AID 588358;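 active = binding more than 3 SD below its plate's average and above zero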;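 also: hits lower antibody fragment binding to DSG3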
UBC13 polyUb = blocks human UBC13 polyubiquitin chain formation. P61088. TR-FRET. inhibition, % at 20 µM. 330,000 tested, 0.47% active; in the data active = inhibition above about 45%, passing the limit was not always enough
Target sequence (P61088 whole entry, looked up): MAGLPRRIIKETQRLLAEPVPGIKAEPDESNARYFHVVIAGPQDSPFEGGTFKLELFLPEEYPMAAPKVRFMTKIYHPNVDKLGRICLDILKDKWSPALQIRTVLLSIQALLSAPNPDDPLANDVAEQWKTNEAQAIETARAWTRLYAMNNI
MEKK2wt PB1 HTS = raises or lowers MEK5 binding to wildtype human MEKK2 PB1 domain; AID 1531; Q9Y2U5; 290,000 tested, 1.1% active; bead flow cytometry, Alexa488-MEK5 binding to MEKK2 WT; actives lie on both sides; binding response (% of control), % at 10 µM; in the data active = binding response below about 67% or above about 130%
MEKK2wt confirm = raises or lowers MEK5 binding to wildtype human MEKK2, retest; shares compounds with MEKK3 PB1 HTS; bead flow cytometry, Alexa488-MEK5 binding to MEKK2 WT; actives lie on both sides; binding response (% of control), % at 10 µM; 5,900 tested, 2.4% active; AID 1892; in the data active = binding response below about 16% or above about 210%; inactive = in between
MEKK2mut-MEK5 = signal of MEK5 binding to mutant human MEKK2, retest. shares compounds with MEKK3 PB1 HTS. 5,900 tested, 2% active. percent response, % at 10 µM. AID 1893. bead flow cytometry, Alexa488-MEK5 binding to MEKK2 mutant; in the data active = percent response mostly above about 71%, no sharp cut-off; inactive = mostly below about 38%;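 also: higher means compound restores mutant binding toward wildtype level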
MEKK3 confirm = MEKK3-MEK5 PB1 inhibition, single concentration confirmation; shares compounds with MEKK3 PB1 HTS; bead flow cytometry, Alexa488-MEK5 binding to MEKK3; stronger effect = lower value; binding response (% of control), % at 10 µM; 5,900 tested, 1.8% active; AID 1894;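 active = binding response below 72% of control, or above a set upper limit, though filed actives all read lower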;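 also: 100% = DMSO only wells and 0% = binding blocked by excess unlabeled MEK5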
Numbers without * were called inactive; [ ] = dose if it differs, or a comment.

What do the screens show for `Cc1ccc(CNC(=O)CSc2nc3ccsc3c(=O)n2Cc2ccccn2)cc1`?
MEKK2mut PB1 HTS: -6; MEKK3 PB1 HTS: 103; Apaf1 inhib: -5; UBC13 polyUb: 14; MEKK2wt PB1 HTS: 100

What do the screens show for `COc1ccc(/C=C(/NC(=O)c2ccco2)C(=O)N2CCCC2=O)cc1`?
MEKK2mut PB1 HTS: -26; MEKK3 PB1 HTS: 64*[inhibitor]; Apaf1 inhib: 7; DSG3 Ab inh: 109; UBC13 polyUb: -9; MEKK2wt PB1 HTS: 59*[inhibitor]; MEKK2wt confirm: 97; MEKK2mut-MEK5: -12; MEKK3 confirm: 94

Results for CC(=O)Nc1ccc(S(=O)(=O)N(Cc2ccccc2)C(C)C)cc1 ?
MEKK2mut PB1 HTS: -18; MEKK3 PB1 HTS: 1.0*[inhibitor]; Apaf1 inhib: 13; DSG3 Ab inh: 106; UBC13 polyUb: -8; MEKK2wt PB1 HTS: 1.0*[inhibitor]; MEKK2wt confirm: 92; MEKK2mut-MEK5: -7; MEKK3 confirm: 99

What do the screens show for `COc1ccc(C(C)=O)cc1CSc1nnc(Nc2ccccc2)s1`?
MEKK2mut PB1 HTS: -1; MEKK3 PB1 HTS: 100; Apaf1 inhib: 3; DSG3 Ab inh: 109; UBC13 polyUb: 6; MEKK2wt PB1 HTS: 101

What do the screens show for `O=C(CSc1ccccc1C(=O)NCc1ccccc1)NC12CC3CC(CC(C3)C1)C2`?
MEKK2mut PB1 HTS: 0; MEKK3 PB1 HTS: 134*; Apaf1 inhib: 2; UBC13 polyUb: -2; MEKK2wt PB1 HTS: 100; MEKK2wt confirm: 99; MEKK2mut-MEK5: 0; MEKK3 confirm: 102

Results for C=CCNC(=O)c1ccc(-c2ccc([N+](=O)[O-])cc2)o1 ?
MEKK2mut PB1 HTS: 1; MEKK3 PB1 HTS: 194*; Apaf1 inhib: -17; DSG3 Ab inh: 88; UBC13 polyUb: -13; MEKK2wt PB1 HTS: 113; MEKK2wt confirm: 103; MEKK2mut-MEK5: -6; MEKK3 confirm: 101

Results for O=C(COC(=O)Cc1ccccc1[N+](=O)[O-])NCc1ccc(Cl)cc1 ?
MEKK2mut PB1 HTS: 0; MEKK3 PB1 HTS: 143*; Apaf1 inhib: 4; DSG3 Ab inh: 112; UBC13 polyUb: 4; MEKK2wt PB1 HTS: 107; MEKK2wt confirm: 109; MEKK2mut-MEK5: 1; MEKK3 confirm: 106

What do the screens show for `O=C(CCn1c(=O)sc2ccccc21)Nc1nccs1`?
MEKK2mut PB1 HTS: 1; MEKK3 PB1 HTS: 104; Apaf1 inhib: 5; DSG3 Ab inh: 98; UBC13 polyUb: 10; MEKK2wt PB1 HTS: 105

What do the screens show for `O=C(NCCCn1ccnc1)/C(=C\c1cccs1)NC(=O)c1cccs1`?
MEKK2mut PB1 HTS: 0; MEKK3 PB1 HTS: 130*; Apaf1 inhib: 7; DSG3 Ab inh: 102; UBC13 polyUb: -5; MEKK2wt PB1 HTS: 116; MEKK2wt confirm: 100; MEKK2mut-MEK5: -5; MEKK3 confirm: 101

What do the screens show for `CC(C)CSc1nnc2[nH]c(=O)cc(N)n12`?
MEKK2mut PB1 HTS: 3; MEKK3 PB1 HTS: 60*[inhibitor]; Apaf1 inhib: -3; DSG3 Ab inh: 109; UBC13 polyUb: 1; MEKK2wt PB1 HTS: 86; MEKK2wt confirm: 99; MEKK2mut-MEK5: -2; MEKK3 confirm: 100

How did COCCCNC(=O)Cn1c(=O)n(CCCCCC(=O)Nc2ccccc2)c(=O)c2sccc21 do in these assays?
MEKK2mut PB1 HTS: -3; MEKK3 PB1 HTS: 100; Apaf1 inhib: -10; DSG3 Ab inh: 88; UBC13 polyUb: -4; MEKK2wt PB1 HTS: 94

How did CN=CC1=C(O)c2ccccc2C1=O do in these assays?
MEKK2mut PB1 HTS: 6; MEKK3 PB1 HTS: 107; Apaf1 inhib: -22; DSG3 Ab inh: 97; UBC13 polyUb: -8; MEKK2wt PB1 HTS: 110
